B1: Osa-1-4 twister ribozyme (parent)
chain: CCGCCUAACACUGCCAAUGCCGGUCCCAAGCCCGGAUAAAAGUGGAGGGGGCGG

Variants of: B1
Assay: self-cleavage, relative activity (ratio to wild type); higher = more cleavage; co-transcriptional
Procedure, shortened: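 The 48 positions downstream of the cleavage site in a 54-nucleotide Oryza sativa twister ribozyme template were synthesised at 97 % wild-type base and 1 % of each other base. The template was transcribed in vitro at 37 °C for 2 h, with self-cleavage allowed during transcription. Reads with or without upstream sequence after deep sequencing marked cleavage status, and relative activity is fraction cleaved normalised to wild type.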

Q: Which self-cleavage does the source give for C52A G45A here?
A: 0.26

Q: With C52A G45U as the variant, how does the self-cleavage read?
A: 0.1

Q: Which self-cleavage does the source give for C52A G45C here?
A: 0.07

Q: With C52U G42A as the variant, how does the self-cleavage read?
A: 0.91

Q: With C52U G42C as the variant, how does the self-cleavage read?
A: 0.39

Q: Which self-cleavage does the source give for C52U G42U here?
A: 0.13

Q: Which self-cleavage does the source give for C52A G48A here?
A: 0.14

Q: Which self-cleavage does the source give for C52A G48U here?
A: 0.07

Q: For C52A G48C, which self-cleavage is on record?
A: 0.1

Q: For C52G G53A, which self-cleavage is on record?
A: 0.57

Q: Which self-cleavage does the source give for C52G G53U here?
A: 0.44

Q: For C52G G53C, which self-cleavage is on record?
A: 0.24

Q: Which self-cleavage does the source give for C52U G23A here?
A: 0.68

Q: For C52U G23C, which self-cleavage is on record?
A: 0.06

Q: With C52U G23U as the variant, how does the self-cleavage read?
A: 0.25

Q: With C52U G13A as the variant, how does the self-cleavage read?
A: 0.14

Q: With C52U G13C as the variant, how does the self-cleavage read?
A: 0.01

Q: Which self-cleavage does the source give for C52U G13U here?
A: 0.05

Q: With C52U G19C as the variant, how does the self-cleavage read?
A: 0.18

Q: For C52U G19A, which self-cleavage is on record?
A: 0.93

Q: With C52U G19U as the variant, how does the self-cleavage read?
A: 0.48

Q: With C52A G53C as the variant, how does the self-cleavage read?
A: 0.5

Q: For C52A G53A, which self-cleavage is on record?
A: 0.92

Q: Which self-cleavage does the source give for C52A G53U here?
A: 0.8

Q: For C52G G13U, which self-cleavage is on record?
A: 0.06

Q: Which self-cleavage does the source give for C52G G13A here?
A: 0.12

Q: With C52G G13C as the variant, how does the self-cleavage read?
A: 0.07

Q: With C52A G42A as the variant, how does the self-cleavage read?
A: 0.68

Q: Which self-cleavage does the source give for C52A G42U here?
A: 0.11

Q: Which self-cleavage does the source give for C52A G42C here?
A: 0.16

Q: For C52A G47U, which self-cleavage is on record?
A: 0.21

Q: With C52A G47C as the variant, how does the self-cleavage read?
A: 0.1

Q: Which self-cleavage does the source give for C52A G47A here?
A: 0.22

Q: Which self-cleavage does the source give for C52G here?
A: 1.01

Q: Which self-cleavage does the source give for C52U here?
A: 1.03

Q: For C52G G23U, which self-cleavage is on record?
A: 0.14

Q: With C52G G23C as the variant, how does the self-cleavage read?
A: 0.09

Q: With C52G G23A as the variant, how does the self-cleavage read?
A: 0.28

Q: For C52A U12C, which self-cleavage is on record?
A: 0.48

Q: For C52A U12G, which self-cleavage is on record?
A: 0.18

Q: For C52A U12A, which self-cleavage is on record?
A: 0.71

Q: Which self-cleavage does the source give for C52A U18C here?
A: 0.93

Q: For C52A U18A, which self-cleavage is on record?
A: 0.93

Q: For C52A U18G, which self-cleavage is on record?
A: 0.82

Q: With C52A G44C as the variant, how does the self-cleavage read?
A: 0.96

Q: With C52A G44U as the variant, how does the self-cleavage read?
A: 0.93

Q: For C52A G44A, which self-cleavage is on record?
A: 0.98

Q: Which self-cleavage does the source give for C52U G50A here?
A: 0.97

Q: Which self-cleavage does the source give for C52U G50C here?
A: 0.57

Q: Which self-cleavage does the source give for C52U G50U here?
A: 0.98

Q: For C52G C9A, which self-cleavage is on record?
A: 0.57

Q: With C52G C9U as the variant, how does the self-cleavage read?
A: 0.85

Q: For C52G C9G, which self-cleavage is on record?
A: 0.86

Q: With C52G G34A as the variant, how does the self-cleavage read?
A: 0.77

Q: With C52G G34C as the variant, how does the self-cleavage read?
A: 0.17

Q: Which self-cleavage does the source give for C52G G34U here?
A: 0.42

Q: Which self-cleavage does the source give for C52U G47A here?
A: 0.45

Q: With C52U G47C as the variant, how does the self-cleavage read?
A: 0.12

Q: For C52U G47U, which self-cleavage is on record?
A: 0.4

Q: For C52G G19U, which self-cleavage is on record?
A: 0.27

Q: Which self-cleavage does the source give for C52G G19C here?
A: 0.14

Q: Which self-cleavage does the source give for C52G G19A here?
A: 0.55

Q: For C52U G22A, which self-cleavage is on record?
A: 0.91

Q: Which self-cleavage does the source give for C52U G22C here?
A: 0.17

Q: With C52U G22U as the variant, how does the self-cleavage read?
A: 0.88

Q: With C52U G45U as the variant, how does the self-cleavage read?
A: 0.17

Q: With C52U G45C as the variant, how does the self-cleavage read?
A: 0.07

Q: For C52U G45A, which self-cleavage is on record?
A: 0.54

Q: With C52U G35U as the variant, how does the self-cleavage read?
A: 0.99

Q: Which self-cleavage does the source give for C52U G35A here?
A: 0.96

Q: For C52U G35C, which self-cleavage is on record?
A: 0.63

Q: Which self-cleavage does the source give for C52G G44C here?
A: 0.9

Q: Which self-cleavage does the source give for C52G G44U here?
A: 0.9

Q: Which self-cleavage does the source give for C52G G44A here?
A: 0.98

Q: With C52U G44C as the variant, how does the self-cleavage read?
A: 1.05

Q: With C52U G44U as the variant, how does the self-cleavage read?
A: 1.02

Q: With C52U G44A as the variant, how does the self-cleavage read?
A: 1

Q: With C52U C9U as the variant, how does the self-cleavage read?
A: 0.87

Q: For C52U C9A, which self-cleavage is on record?
A: 0.62

Q: Which self-cleavage does the source give for C52U C9G here?
A: 0.95

Q: For C52G U18A, which self-cleavage is on record?
A: 0.91

Q: Which self-cleavage does the source give for C52G U18C here?
A: 0.93

Q: Which self-cleavage does the source give for C52G U18G here?
A: 0.86

Q: For C52G G22U, which self-cleavage is on record?
A: 0.35

Q: For C52G G22A, which self-cleavage is on record?
A: 0.75

Q: Which self-cleavage does the source give for C52G G22C here?
A: 0.09

Q: For C52A U24A, which self-cleavage is on record?
A: 0.14

Q: With C52A U24G as the variant, how does the self-cleavage read?
A: 0.04

Q: For C52A U24C, which self-cleavage is on record?
A: 0.18

Q: Which self-cleavage does the source give for C52A U37G here?
A: 1.06

Q: With C52A U37A as the variant, how does the self-cleavage read?
A: 0.9

Q: For C52A U37C, which self-cleavage is on record?
A: 1.02

Q: With C52G G30A as the variant, how does the self-cleavage read?
A: 0.06

Q: For C52G G30C, which self-cleavage is on record?
A: 0.07

Q: With C52G G30U as the variant, how does the self-cleavage read?
A: 0.05

Q: For C52G U12C, which self-cleavage is on record?
A: 0.58

Q: With C52G U12A as the variant, how does the self-cleavage read?
A: 0.85

Q: For C52G U12G, which self-cleavage is on record?
A: 0.32

Q: For C52A G51U, which self-cleavage is on record?
A: 0.48

Q: With C52A G51A as the variant, how does the self-cleavage read?
A: 0.9

Q: Which self-cleavage does the source give for C52A G51C here?
A: 0.43

Q: Which self-cleavage does the source give for C52U G49U here?
A: 0.15

Q: For C52U G49C, which self-cleavage is on record?
A: 0.07

Q: For C52U G49A, which self-cleavage is on record?
A: 0.21

Q: Which self-cleavage does the source give for C52U G51C here?
A: 0.13

Q: With C52U G51A as the variant, how does the self-cleavage read?
A: 0.88

Q: For C52U G51U, which self-cleavage is on record?
A: 0.54

Q: Which self-cleavage does the source give for C52A G49A here?
A: 0.21

Q: Which self-cleavage does the source give for C52A G49C here?
A: 0.08

Q: For C52A G49U, which self-cleavage is on record?
A: 0.1

Q: With C52G G45U as the variant, how does the self-cleavage read?
A: 0.14

Q: For C52G G45C, which self-cleavage is on record?
A: 0.1

Q: For C52G G45A, which self-cleavage is on record?
A: 0.27

Q: Which self-cleavage does the source give for C52A U43A here?
A: 0.85

Q: For C52A U43C, which self-cleavage is on record?
A: 0.5

Q: Which self-cleavage does the source give for C52A U43G here?
A: 0.37

Q: Which self-cleavage does the source give for C52G U37A here?
A: 0.81

Q: With C52G U37C as the variant, how does the self-cleavage read?
A: 1.05

Q: For C52G U37G, which self-cleavage is on record?
A: 1.02

Q: With C52U G48A as the variant, how does the self-cleavage read?
A: 0.15

Q: Which self-cleavage does the source give for C52U G48C here?
A: 0.11

Q: Which self-cleavage does the source give for C52U G48U here?
A: 0.11

Q: For C52G G54A, which self-cleavage is on record?
A: 0.81

Q: With C52G G54C as the variant, how does the self-cleavage read?
A: 0.91

Q: For C52G G54U, which self-cleavage is on record?
A: 0.97

Q: With C52G G49A as the variant, how does the self-cleavage read?
A: 0.2

Q: With C52G G49U as the variant, how does the self-cleavage read?
A: 0.13

Q: For C52G G49C, which self-cleavage is on record?
A: 0.07

Q: For C52U G53C, which self-cleavage is on record?
A: 0.17

Q: For C52U G53U, which self-cleavage is on record?
A: 0.9

Q: Which self-cleavage does the source give for C52U G53A here?
A: 1

Q: With C52U G34C as the variant, how does the self-cleavage read?
A: 0.65

Q: Which self-cleavage does the source give for C52U G34U here?
A: 0.85

Q: With C52U G34A as the variant, how does the self-cleavage read?
A: 0.93

Q: With C52G G47C as the variant, how does the self-cleavage read?
A: 0.11

Q: Which self-cleavage does the source give for C52G G47U here?
A: 0.29

Q: With C52G G47A as the variant, how does the self-cleavage read?
A: 0.28

Q: Which self-cleavage does the source give for C52A G50A here?
A: 0.69

Q: Which self-cleavage does the source give for C52A G50C here?
A: 0.14

Q: With C52A G50U as the variant, how does the self-cleavage read?
A: 0.25

Q: Which self-cleavage does the source give for C52G G51A here?
A: 0.84

Q: For C52G G51C, which self-cleavage is on record?
A: 0.41

Q: For C52G G51U, which self-cleavage is on record?
A: 0.48

Q: For C52G G48U, which self-cleavage is on record?
A: 0.09

Q: For C52G G48A, which self-cleavage is on record?
A: 0.13

Q: For C52G G48C, which self-cleavage is on record?
A: 0.1

Q: For C52G G50U, which self-cleavage is on record?
A: 0.24

Q: With C52G G50A as the variant, how does the self-cleavage read?
A: 0.85

Q: With C52G G50C as the variant, how does the self-cleavage read?
A: 0.09

Q: With C52G U43A as the variant, how does the self-cleavage read?
A: 0.9

Q: For C52G U43C, which self-cleavage is on record?
A: 0.55

Q: For C52G U43G, which self-cleavage is on record?
A: 0.65

Q: Which self-cleavage does the source give for C52G G42C here?
A: 0.22

Q: Which self-cleavage does the source give for C52G G42A here?
A: 0.75

Q: With C52G G42U as the variant, how does the self-cleavage read?
A: 0.14

Q: Which self-cleavage does the source give for C52U G30U here?
A: 0.04

Q: For C52U G30C, which self-cleavage is on record?
A: 0.04

Q: For C52U G30A, which self-cleavage is on record?
A: 0.04

Q: For C52A G54U, which self-cleavage is on record?
A: 0.89

Q: For C52A G54C, which self-cleavage is on record?
A: 0.87

Q: For C52A G54A, which self-cleavage is on record?
A: 0.69

Q: Which self-cleavage does the source give for C52G U24G here?
A: 0.06

Q: With C52G U24C as the variant, how does the self-cleavage read?
A: 0.22

Q: With C52G U24A as the variant, how does the self-cleavage read?
A: 0.23

Q: With C52G G35U as the variant, how does the self-cleavage read?
A: 0.91

Q: For C52G G35C, which self-cleavage is on record?
A: 0.36

Q: For C52G G35A, which self-cleavage is on record?
A: 0.84

Source: the RNAGym collection of RNA variant scans (doi:10.1002/anie.201605470)
